# “Also recorded” adds a separate entry of the source.
# Key:
# Assay type in all cases: biochemical
# MIF [1] = target: T1, MIF (Homo sapiens, UniProt P14174); experiment: Preincubation assay; settings: for Reversibility of inhibition: concluded from preincubation and dilution experiments; for Change in IC50 between preincubation times: preincubated with MIF (340 nM) for 2 or 40 min, inhibitor 125–0 μM
# T1 sequence (P14174 2-115 limits assumed): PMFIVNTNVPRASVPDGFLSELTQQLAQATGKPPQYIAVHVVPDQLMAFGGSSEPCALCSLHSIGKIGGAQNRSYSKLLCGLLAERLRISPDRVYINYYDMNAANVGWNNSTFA
# Procedure, shortened: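 His-tagged MIF (340 nM final, in boric acid pH 6.2) was preincubated 2 or 40 min with test compound (125–0 µM, 1.6-fold series, 5% DMSO). 0.5 mM 4-HPP (equilibrated overnight in ammonium acetate pH 6.0) was added, A306 followed, and IC50 curves made. For dilution, 34 µM MIF plus 125 µM compound was diluted 100-fold into 4-HPP/boric acid, with a DMSO-only control and absorbance tracked.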
# MIF [2] = target: T1, MIF; experiment: Dilution experiment; settings: MIF 34 μM with 125 μM inhibitor, diluted 100x in substrate solution
# Procedure, shortened: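 Recombinant His-tagged MIF, purified on His-Trap resin, was premixed at 34 µM with 125 µM test compound in 5% DMSO. The mix was diluted 100-fold into boric acid containing 0.5 mM 4-HPP. The 4-HPP stock was made in 50 mM ammonium acetate pH 6.0 and equilibrated overnight at room temperature. Enol-borate absorbance at 306 nm was plotted against time. The control used 5% DMSO without inhibitor.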
# MIF [3] = target: T1, MIF; experiment: Enzyme kinetic evaluation at increasing 4-HPP concentrations; settings: concluded from Vmax app. and Khalf app.
# Procedure, shortened: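 Initial velocities were taken from the linear slope of absorbance at 306 nm. Conditions were His-tagged recombinant MIF at 340 nM in boric acid pH 6.2, with 4-HPP at 0–2.56 mM (1.25× dilutions) and test compound at 0, 6.25 or 12.5 µM in 5% DMSO. Velocity versus substrate was fitted to an allosteric sigmoidal model, giving Vmax app., Hill slope and Kprime app. Khalf app. was calculated from Kprime and the Hill slope.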
SMILES,Reversibility of inhibition (MIF [1]),Change in IC50 between preincubation times (MIF [1]),MIF enzyme activity after dilution of the enzyme-inhibitor mixture (MIF [2]),Mechanism of inhibition (competition with substrate 4-HPP) (MIF [3])
CCCCCCCCCCCCN1C(=O)CC2C(=C(N)Oc3ccccc32)C1=O (stereo not drawn) [Compound 10],reversible inhibitors,No difference in IC50; also recorded: No significant change in IC50 value,activity of MIF could be recovered after dilution; also recorded: Diluting the inhibitor recovered the enzyme activity,no direct competition between the substrate 4-HPP and the inhibitor; also recorded: does not bind in direct competition with the substrate 4-HPP
Cc1ccc2c(c1)OC(N)=C1C(=O)N(CCc3c[nH]c4ccccc34)C(=O)CC12 (stereo not drawn) [Compound 17],reversible inhibitors,No difference in IC50,,

# Reference: PMC6323139 (Bioorganic & medicinal chemistry, 2017)
